Source: ChEMBL document CHEMBL1147877, “Synthesis of novel triheterocyclic thiazoles as anti-inflammatory and analgesic agents” (2007)

What was measured:
Mus musculus [1] = test: Acute toxicity in Albino mouse at 100 mg/kg after 24 hrs; format: functional, organism-based; design: dose 100 mg/kg
Procedure, shortened: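 Albino mice (20–25 g), fasted overnight, dosed across 1000–100 mg/kg body weight and watched for 24 h for signs of acute toxicity, e.g. raised or lowered motor activity, tremors, convulsion, sedation, lacrimation.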

Rattus norvegicus [2] = test: Antiinflammatory activity in rat assessed as inhibition of formalin-induced paw oedema at 100 mg/kg, ip after 8 hrs; format: functional; conditions: route intraperitoneal
Procedure, shortened: (§1)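 Albino rats of either sex, six per group, with plain 2% CMC as control. Formalin injected into the paw to induce oedema. Paw volume measured by plethysmograph (mercury displacement) immediately after injection (0 h), then at 0.5, 1, 2, 4, 8, 12 and 24 h. Results given as % inhibition of inflammation. P < 0.05 taken as significant.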

Rattus norvegicus [3] = test: Antiinflammatory activity in rat assessed as inhibition of formalin-induced paw oedema at 100 mg/kg, ip after 24 hrs; format: functional; conditions: route intraperitoneal; procedure, shortened: as §1
Rattus norvegicus [4] = test: Antiinflammatory activity in rat assessed as inhibition of formalin-induced paw oedema at 100 mg/kg, ip after 0.5 hrs; format: functional; conditions: route intraperitoneal; procedure, shortened: as §1
Rattus norvegicus [5] = test: Antiinflammatory activity in rat assessed as inhibition of formalin-induced paw oedema at 100 mg/kg, ip after 4 hrs; format: functional; conditions: route intraperitoneal; procedure, shortened: as §1
Rattus norvegicus [6] = test: Antiinflammatory activity in rat assessed as inhibition of formalin-induced paw oedema at 100 mg/kg, ip after 1 hr; format: functional; conditions: route intraperitoneal; procedure, shortened: as §1
Mus musculus [7] = test: Analgesic activity in Albino mouse assessed as inhibition of acetic acid-induced writhing responses at 100 mg/kg, po; design: scale not given: the % may be the effect or the level left
Rattus norvegicus [8] = test: Antiinflammatory activity in rat assessed as inhibition of formalin-induced paw oedema at 100 mg/kg, ip after 12 hrs; format: functional; conditions: route intraperitoneal; procedure, shortened: as §1
Rattus norvegicus [9] = test: Antiinflammatory activity in rat assessed as inhibition of formalin-induced paw oedema at 100 mg/kg, ip after 2 hrs; format: functional; conditions: route intraperitoneal; procedure, shortened: as §1
Rattus norvegicus [10] = test: Antiinflammatory activity in rat assessed as inhibition of formalin-induced paw oedema at 100 mg/kg, ip; format: functional; conditions: route intraperitoneal; procedure, shortened: as §1

SMILES | Activity (Mus musculus [1]) | inhibition in vivo at 100 mg/kg (Rattus norvegicus [2]) | inhibition in vivo at 100 mg/kg (Rattus norvegicus [3]) | inhibition in vivo at 100 mg/kg (Rattus norvegicus [4]) | inhibition in vivo at 100 mg/kg (Rattus norvegicus [5]) | inhibition in vivo at 100 mg/kg (Rattus norvegicus [6]) | Activity (Mus musculus [7]) | inhibition in vivo at 100 mg/kg (Rattus norvegicus [8]) | inhibition in vivo at 100 mg/kg (Rattus norvegicus [9]) | inhibition in vivo at 100 mg/kg (Rattus norvegicus [10])
O=c1cc(CNc2nc(-c3cc4cc(Br)ccc4oc3=O)cs2)c2cc(Cl)ccc2[nH]1 | Not toxic | 28.6% | 9.08% | 4.11% | 19.8% | 4.42% | 88.89% | 15.6% | 5.26% | 3.03%
O=c1cc(CNc2nc(-c3cc4ccccc4oc3=O)cs2)c2cc(Cl)ccc2[nH]1 | Not toxic | – | – | – | – | – | – | – | – | –
O=c1cc(CNc2nc(-c3cc4ccccc4oc3=O)cs2)c2ccc(Cl)cc2[nH]1 | Not toxic | – | – | – | – | – | – | – | – | –
O=c1cc(CNc2nc(-c3cc4cc(Br)cc(Br)c4oc3=O)cs2)c2cc(Cl)ccc2[nH]1 | Not toxic | 21.9% | 9.35% | 6.75% | 29.8% | 13.8% | 48.7% | 14.4% | 17.8% | 2.85%
Cc1cccc2c(CNc3nc(-c4cc5cc(Br)cc(Br)c5oc4=O)cs3)cc(=O)[nH]c12 | Not toxic | 33.7% | 9.78% | 3.65% | 22.7% | 11.3% | 62.73% | 16.7% | 16.3% | 2.65%
Cc1cccc2c(CNc3nc(-c4cc5cc(Br)ccc5oc4=O)cs3)cc(=O)[nH]c12 | Not toxic | 18.5% | 16.9% | 3.12% | 14.5% | 8.76% | 35.05% | 24.1% | 9.19% | 1.6%
O=c1cc(CNc2nc(-c3cc4cc(Br)cc(Br)c4oc3=O)cs2)c2ccc(Cl)cc2[nH]1 | Not toxic | 41.5% | 10.6% | 3.27% | 34.5% | 12.6% | 78.22% | 18.7% | 13% | 2.89%
Cc1cccc2c(CNc3nc(-c4cc5ccccc5oc4=O)cs3)cc(=O)[nH]c12 | Not toxic | – | – | – | – | – | – | – | – | –
CC(=O)Oc1ccccc1C(=O)O [ASPIRIN] | – | 39.7% | 17.4% | 9.76% | 49.9% | 17.1% | 81.56% | 22.2% | 29.9% | 5.97%
O=c1cc(CNc2nc(-c3cc4cc(Br)ccc4oc3=O)cs2)c2ccc(Cl)cc2[nH]1 | Not toxic | 24.5% | 18.4% | 5.26% | 13.3% | 5.8% | 64.94% | 23.2% | 9.09% | 2.4%
